# Bioassay records: PubChem BioAssay, several laboratories
# TPT1 inhibitor = Candida albicans TPT1 enzyme inhibitors, primary screen, biochemical, fluorescence polarization. hit rate 0.81% among 300,000. inhibition, % at 5 µM. AID 1962, 2009. recombinant caTPT1, FP RNA substrate dephosphorylation;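 active = inhibition above the mean of all tested compounds plus 3 SD, set per screening campaign, cut at about 24% in these data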;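 note: plate controls were DMSO alone for no effect and ferristatin control at 100 nM for full effect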
# CSN deneddyl inh = inhibitors of CSN-mediated cullin deneddylation, primary screen, biochemical, fluorescence polarization, uHTS | hit rate 0.38% among 360,000 | inhibition, % at 12.5 µM | COP9 signalosome complex subunit 5 (Homo sapiens), Q92905 | Purified CSN, SCF-Nedd8-OG deneddylation;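 active = pattern-corrected inhibition above about 35%, with an unprinted fluorescence ratio check between 0.5 and 1.5, limit read from the data, passing the limit was not always enough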;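 note: 0% = enzyme with substrate and 100% = substrate without enzyme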
# Target sequence (Q92905 whole entry, looked up, one chain of several): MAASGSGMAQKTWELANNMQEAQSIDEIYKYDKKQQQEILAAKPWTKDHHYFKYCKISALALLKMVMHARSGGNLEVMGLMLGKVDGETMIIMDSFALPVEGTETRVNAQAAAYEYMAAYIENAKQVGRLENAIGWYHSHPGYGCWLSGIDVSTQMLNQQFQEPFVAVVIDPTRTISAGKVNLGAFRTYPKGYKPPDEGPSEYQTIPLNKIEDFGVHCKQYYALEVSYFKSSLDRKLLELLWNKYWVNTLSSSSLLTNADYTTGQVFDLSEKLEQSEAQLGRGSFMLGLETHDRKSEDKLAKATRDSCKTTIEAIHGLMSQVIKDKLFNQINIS
#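 Material: human Csn5 produced in HEK293T cells; Input: enzyme 0.24 nM; Reagent: SCFSkp2-Nedd8OG substrate at 10 nM final; Dosing: 12.5 µM compound; Incubation: 90 min reaction at room temperature; Detection: fluorescence polarization of the substrate; Evaluation: % inhibition of substrate cleavage by Csn5; Control set: substrate-only high control, full reaction low control.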
# Rev-erbA mod = modulators of Rev-erb alpha DNA binding, primary screen, biochemical, FITC-DNA, fluorescence polarization, uHTS | Nuclear receptor subfamily 1 group D member 1 (Homo sapiens), P20393 | Rev-erbα–FITC-DNA binding, 90 min | activity, % at 10 µM | hit rate 0.79% among 370,000 | AID 1259318, 2017;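 active = activity above about 14%, limit read from the data; passing the limit was not always enough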;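 note: 0% = DMSO wells with 35 nM protein and 100% = DMSO wells with 750 nM protein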
# HNF4A DNA FP = change in binding of human HNF4A to DNA, primary screen, biochemical, fluorescence polarization, FITC-DNA; activity change, % at 10 µM; AID 1224865, 2016; hit rate 0.3% among 360,000; 1 h; Hepatocyte nuclear factor 4-alpha (Homo sapiens), P41235; in the data active = activity change above about 30%, passing the limit was not always enough
# NR1D1 mod conf = modulators of Rev-erb alpha DNA binding, confirmation, biochemical, FITC-DNA, fluorescence polarization, single point; shares compounds with Rev-erbA mod; 90 min; activation, % at 25 µM; hit rate 61% among 3,000;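 active = activation at or above a set limit, or at least 3 SD above the negative control mean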;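 note: 0% = 35 nM protein with DMSO and 100% = 750 nM protein high control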
# RORg counter = modulation of RORgamma DNA binding, dose response, counter-screen for Rev-erb alpha modulator project, biochemical, fluorescence polarization, FITC-DNA; shares compounds with Rev-erbA mod; purified RORgamma protein-FITC-DNA binding; IC50, µM; hit rate 8% among 910; AID 1259320, 2017;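 active = Compounds whose fitted half-maximal concentration for disrupting protein-DNA binding is below 10 micromolar; the record names Rev-erb in its text, so the target is in doubt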
# * marks the source's active call; other numbers are inactive results; i = inactive; nt = no result given. Only some compounds are listed: those with a hit (about 1.7% of all), similar ones and a draw of the others.
SMILES,TPT1 inhibitor,CSN deneddyl inh,Rev-erbA mod,HNF4A DNA FP,NR1D1 mod conf,others
CCCn1c(/C=C/c2cc[n+](C)cc2)nc2ccccc21,-16,2,-7,3,nt,
COc1ccc2nc(SCC(=O)NC3CCCC3)c(C)cc2c1,-2,1,29*,1,32*,RORg counter=>40
COc1ccc(C(=O)CSc2nnc3ccc(-c4ccccn4)nn23)cc1,1,-2,52*,0,19*,
O=Cc1ccc(N2CCCC2)o1,0,-1,1,0,nt,
C/C(N)=C(/C#N)C(=O)CSc1nc2ccccc2c(=O)n1-c1ccc(C)cc1,2,nt,nt,nt,nt,
COc1ccc(-c2cc(C(=O)Nc3cc(C)on3)no2)cc1OC,-3,7,36*,2,29*,
c1cnc2nc3c4ccccc4c4ccccc4c3nc2c1,nt,28,5,29,nt,
COc1ccc(C(=O)COC(=O)c2cc(=O)[nH]c3ccccc23)c(OC)c1,2,-3,77*,1,37*,RORg counter=>40
Fc1cccc2sc(Nc3nc4ccccc4s3)nc12,-1,-15,40*,0,35*,RORg counter=>40
CCCC(=O)OC[C@H]1CN([C@H](C)c2ccccc2)S(=O)(=O)c2c(F)cccc2O1,nt,nt,-1,nt,nt,
COc1ccc(C(C)=O)cc1CSc1nc2ccccc2c(=O)n1-c1cccc(C)c1,-1,4,39*,2,36*,RORg counter=9.4*
CCN1C[C@@H]2[C@@H]3C(=O)N(Cc4ccccc4)C(=O)[C@@H]3[C@](CC)(C1=O)N2C(=O)c1ccc(Cl)cc1,nt,nt,4,nt,nt,
CC(=O)c1cccc(NC(=O)c2cccc(NC(=O)c3ccco3)c2)c1,1,7,45*,3,99*,RORg counter=5.7*
CN(C)c1ccc(C=C2SC(=S)NC2=O)cc1,nt,105*,48*,197,35*,RORg counter=>40
CC(=O)Nc1ccc(OCCOc2ccc(/C=C3\C(=N)N4N=C(C)SC4=NC3=O)cc2)cc1,3,7,3,4,nt,
Cc1ccc(CN2CC=CS2(=O)=O)cc1,nt,nt,-4,nt,nt,
CC(=O)c1cc2c(cc1N/C(=N/S(=O)(=O)c1ccccc1)c1ccc(Cl)cc1)OCO2,0,-9,90*,4,48*,RORg counter=>40
O=C(CCCn1c(=S)[nH]c2cc3c(cc2c1=O)OCO3)NCc1ccccc1Cl,1,-4,50*,4,33*,RORg counter=>40
O=C(Nc1nnc(C2CCCCC2)s1)c1ccc(Br)s1,0,7,95*,7,82*,RORg counter=>40
NC[C@H]1O[C@H](O[C@H]2[C@H](O)[C@@H](O[C@H]3O[C@H](CO)[C@@H](O)[C@H](N)[C@H]3O)[C@H](N)C[C@@H]2N)[C@H](N)[C@@H](O)[C@@H]1O,nt,nt,-6,nt,nt,
Nc1nc2c(ncn2[C@@H]2O[C@H](C(=O)N[C@H](Cc3ccccc3)C(=O)NCc3ccc4c(c3)OCO4)[C@@H](O)[C@H]2O)c(=O)[nH]1,nt,nt,2,nt,nt,
O=c1oc2ccccc2c(NC(c2ccccc2)c2ccccc2)c1[N+](=O)[O-],1,-2,39*,-2,60*,RORg counter=i
O=C(Nc1ccc(F)cc1F)c1cc(-c2ccc(Cl)cc2)nc2ccccc12,nt,nt,5,nt,nt,
Cc1cc(C)c(N=C2SCC(=O)N2Cc2ccco2)c(C)c1,-2,-6,43*,3,37*,RORg counter=>40
Cc1cc(NC(=O)c2cc(-c3ccccn3)nc3ccc(Br)cc23)no1,-1,44*,18*,4,22*,
SMILES,TPT1 inhibitor,CSN deneddyl inh,Rev-erbA mod,HNF4A DNA FP,NR1D1 mod conf,others
Cn1c(N)c(C(=O)CSc2nn(-c3ccc(F)cc3)c(=S)s2)c(=O)n(C)c1=O,nt,5,42*,7,42*,RORg counter=>40
OCc1cn(-c2ccccc2)nc1-c1ccc(-c2nn(-c3ccccc3)cc2CO)cc1,-4,8,16*,-1,8,
CC(=O)c1cc2c(cc1NC(=O)c1cccc(S(=O)(=O)N3CCN(C)CC3)c1)OCO2,-5,16,20*,-3,5,
COCCn1c(-c2ccc(Cl)cc2Cl)nc2c(c(=O)c3ccccc3n2C)c1=O,2,-13,65*,-2,23*,
CC(=O)N1N=C(c2cccc(NS(C)(=O)=O)c2)CC1c1ccc2c(c1)OCO2 (centres undefined),3,-4,4,-1,nt,
Cn1nc(C(=O)Nc2ccc(Br)cc2)cc1C(=O)Nc1ccc(Br)cc1,1,4,13*,0,6,
CCN(CC)CCN1C(=O)C(=O)/C(=C(/O)c2ccc(OC(C)C)cc2)C1c1cccs1 (centres undefined),3,-2,41*,-3,27*,
Cc1n[nH]c2c([N+](=O)[O-])c(=O)[nH]c(=O)n12,nt,2,-8,1,nt,
Cc1n[nH]c(=S)n1/N=C/c1cccc(OCc2ccccc2)c1,-1,-4,-2,2,nt,
COc1ccc(S[C@]2(C(=O)N(C)C)CC(=O)N(c3ccc(C#N)cc3)[C@@H]2c2ccc(OC)cc2)cc1,nt,nt,-3,nt,nt,
O=C(OCc1ccccc1F)c1cc(S(=O)(=O)N2CCCCC2)ccc1N1CCOCC1,nt,-6,-2,2,nt,
O=C(CSc1nc2ccccc2nc1N1CCCC1)Nc1ccc(Cl)cc1,-1,-5,0,-5,nt,
CCOc1ccc(S(=O)(=O)N(C)c2ccc(OCC(=O)Nc3nc(-c4cc(OC)ccc4OC)cs3)cc2)cc1,2,2,25*,3,30*,
COC(=O)c1c(-c2cccnc2)csc1NC(=O)c1ccc2c(c1)OCO2,21,10,20*,14,-8,
COc1cc(NC(=O)c2ccc(-c3ccc(F)c(F)c3)c3ccoc23)cc(OC)c1OC,nt,-3,18*,4,-1,
Cc1cc(Br)cn2c(Cc3cccc(F)c3)c(-c3ccc(C#N)cc3)nc12,nt,8,27*,20,13*,
COC(=O)C1=C(C)N(Cc2ccccc2C(F)(F)F)C(=NCc2ccccc2)NC1c1ccc(Cl)cc1 (centres undefined),nt,nt,2,nt,nt,
Cc1cc(NS(=O)(=O)c2ccc(NC(=O)CSc3nnc(-c4ccco4)n3-c3ccc(Cl)cc3)cc2)nc(C)n1,nt,nt,0,nt,nt,
